The target in assay [1] is T1, 3-phosphoinositide-dependent protein kinase 1 (Homo sapiens, UniProt O15530).
T1 sequence (O15530 whole entry): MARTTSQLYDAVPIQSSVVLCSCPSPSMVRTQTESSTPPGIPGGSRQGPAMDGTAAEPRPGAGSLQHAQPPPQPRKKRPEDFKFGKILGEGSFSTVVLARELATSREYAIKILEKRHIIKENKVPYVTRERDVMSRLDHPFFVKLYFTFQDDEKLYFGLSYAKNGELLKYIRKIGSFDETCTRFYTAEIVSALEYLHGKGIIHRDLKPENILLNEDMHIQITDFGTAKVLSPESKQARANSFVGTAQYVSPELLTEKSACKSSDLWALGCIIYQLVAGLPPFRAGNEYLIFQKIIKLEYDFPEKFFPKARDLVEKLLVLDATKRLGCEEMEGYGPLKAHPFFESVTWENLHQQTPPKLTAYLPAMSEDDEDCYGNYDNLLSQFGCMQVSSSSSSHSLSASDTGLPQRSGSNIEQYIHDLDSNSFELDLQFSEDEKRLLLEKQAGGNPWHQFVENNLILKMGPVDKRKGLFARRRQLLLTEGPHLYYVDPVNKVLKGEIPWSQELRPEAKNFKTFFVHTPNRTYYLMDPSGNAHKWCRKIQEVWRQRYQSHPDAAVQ
The assay can be described thus: Inhibition of PDK1. The essentials:
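Biochemical PDK1 enzymatic activity assay at 10 µM ATP; IC50 determined.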

The nature of assay [2]: Antiproliferative activity against human U87MG cells. In kind it is functional, cell-based, U-87MG ATCC. Particulars: U-87 MG. A digest of the protocol:
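Antiproliferation run in vitro on U87MG cells; potency expressed as EC50.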

Assay [3] can be described thus: Inhibition of PKA at 10 uM.
For assay [4], the target named is RAC-alpha serine/threonine-protein kinase (Homo sapiens) (UniProt P31749). The assay can be described thus: Inhibition of PKB at 10 uM.
Assay [5] concerns the target Phosphatidylinositol 4,5-bisphosphate 3-kinase catalytic subunit alpha isoform (Homo sapiens, UniProt P42336). The assay can be described thus: Inhibition of PI3K p110alpha.
Assay [6] addresses Phosphatidylinositol 4,5-bisphosphate 3-kinase catalytic subunit beta isoform (Homo sapiens, UniProt P42338). Description: Inhibition of PI3K p110beta.
Assay [7] has as its target T2, Phosphatidylinositol 4,5-bisphosphate 3-kinase catalytic subunit delta isoform (Homo sapiens, UniProt O00329).
T2 sequence (O00329 whole entry): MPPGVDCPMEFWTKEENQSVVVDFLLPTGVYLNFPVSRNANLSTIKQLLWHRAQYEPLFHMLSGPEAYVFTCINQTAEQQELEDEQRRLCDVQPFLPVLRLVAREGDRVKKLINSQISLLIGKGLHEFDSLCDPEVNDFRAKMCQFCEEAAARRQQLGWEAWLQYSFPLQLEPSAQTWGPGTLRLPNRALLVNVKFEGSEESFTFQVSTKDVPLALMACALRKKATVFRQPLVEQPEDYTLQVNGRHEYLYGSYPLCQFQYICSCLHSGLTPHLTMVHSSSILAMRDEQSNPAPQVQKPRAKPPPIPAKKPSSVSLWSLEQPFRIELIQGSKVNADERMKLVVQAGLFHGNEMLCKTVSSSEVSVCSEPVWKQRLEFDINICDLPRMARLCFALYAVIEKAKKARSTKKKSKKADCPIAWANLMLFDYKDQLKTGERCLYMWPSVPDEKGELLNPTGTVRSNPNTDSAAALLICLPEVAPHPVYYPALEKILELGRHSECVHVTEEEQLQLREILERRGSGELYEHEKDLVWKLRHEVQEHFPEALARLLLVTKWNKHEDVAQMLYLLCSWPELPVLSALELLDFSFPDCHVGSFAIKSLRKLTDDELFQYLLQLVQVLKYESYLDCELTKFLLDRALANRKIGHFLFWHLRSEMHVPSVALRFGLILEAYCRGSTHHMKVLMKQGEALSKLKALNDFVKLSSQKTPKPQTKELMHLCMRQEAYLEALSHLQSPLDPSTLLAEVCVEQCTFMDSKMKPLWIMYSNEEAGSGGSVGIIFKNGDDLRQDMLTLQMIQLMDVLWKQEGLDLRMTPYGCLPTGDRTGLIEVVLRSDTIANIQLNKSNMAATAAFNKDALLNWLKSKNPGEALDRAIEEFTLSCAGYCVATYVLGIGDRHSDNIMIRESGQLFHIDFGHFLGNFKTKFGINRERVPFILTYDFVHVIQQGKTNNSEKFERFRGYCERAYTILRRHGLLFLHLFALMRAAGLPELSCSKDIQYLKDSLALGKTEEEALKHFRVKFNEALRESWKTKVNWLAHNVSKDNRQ
Description: Inhibition of PI3K p110delta.

In assay [8] the target is Phosphatidylinositol 4,5-bisphosphate 3-kinase catalytic subunit gamma isoform (Homo sapiens, UniProt P48736). Description: Inhibition of PI3K p110gamma.
A short description of assay [9]: Antitumor activity in athymic mouse bearing human PC3M tumor assessed as reduction of tumor growth at 75 mg/kg, po bid after 15 days. Format: functional, PC-3M. Further details: scale not given: the % may be the effect or the level left. The essentials:
(§1)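 PC3M tumour-bearing mice, compound formulated in NMP/PEG300, given orally twice per day at 50 or 75 mg/kg. Tumour volume read on day 15. T/C = mean difference of treated group ÷ mean difference of vehicle-treated control group × 100.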

Assay [10] is described as follows: Antitumor activity in athymic mouse bearing human PC3M tumor assessed as reduction of tumor growth at 50 mg/kg, po bid after 15 days. Format: functional, PC-3M. Further details: scale not given: the % may be the effect or the level left. A digest of the protocol: as §1
The nature of assay [11]: Antitumor activity in mouse bearing human PC3M tumor assessed as reduction of tumor growth at 50 mg/kg, po bid after 27 days. In kind it is functional, PC-3M. Further details: scale not given: the % may be the effect or the level left. A digest of the protocol: (§2)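 PC3M tumour-bearing mice, oral dosing twice per day at 50 or 60 mg/kg in NMP/PEG300 vehicle. T/C taken on day 27 as mean difference of treated group over mean difference of vehicle control, ×100. Significance by one-way ANOVA followed by post hoc Dunnett's test versus control.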

Assay [12] in a line: Antitumor activity in mouse bearing human PC3M tumor assessed as reduction of tumor growth at 60 mg/kg, po bid after 27 days. Format: functional, PC-3M. Further details: scale not given: the % may be the effect or the level left. A digest of the protocol: as §2

Bounds are passed on as bounds.

Sequence of Phosphatidylinositol 4,5-bisphosphate 3-kinase catalytic subunit alpha isoform (P42336 whole entry, canonical isoform): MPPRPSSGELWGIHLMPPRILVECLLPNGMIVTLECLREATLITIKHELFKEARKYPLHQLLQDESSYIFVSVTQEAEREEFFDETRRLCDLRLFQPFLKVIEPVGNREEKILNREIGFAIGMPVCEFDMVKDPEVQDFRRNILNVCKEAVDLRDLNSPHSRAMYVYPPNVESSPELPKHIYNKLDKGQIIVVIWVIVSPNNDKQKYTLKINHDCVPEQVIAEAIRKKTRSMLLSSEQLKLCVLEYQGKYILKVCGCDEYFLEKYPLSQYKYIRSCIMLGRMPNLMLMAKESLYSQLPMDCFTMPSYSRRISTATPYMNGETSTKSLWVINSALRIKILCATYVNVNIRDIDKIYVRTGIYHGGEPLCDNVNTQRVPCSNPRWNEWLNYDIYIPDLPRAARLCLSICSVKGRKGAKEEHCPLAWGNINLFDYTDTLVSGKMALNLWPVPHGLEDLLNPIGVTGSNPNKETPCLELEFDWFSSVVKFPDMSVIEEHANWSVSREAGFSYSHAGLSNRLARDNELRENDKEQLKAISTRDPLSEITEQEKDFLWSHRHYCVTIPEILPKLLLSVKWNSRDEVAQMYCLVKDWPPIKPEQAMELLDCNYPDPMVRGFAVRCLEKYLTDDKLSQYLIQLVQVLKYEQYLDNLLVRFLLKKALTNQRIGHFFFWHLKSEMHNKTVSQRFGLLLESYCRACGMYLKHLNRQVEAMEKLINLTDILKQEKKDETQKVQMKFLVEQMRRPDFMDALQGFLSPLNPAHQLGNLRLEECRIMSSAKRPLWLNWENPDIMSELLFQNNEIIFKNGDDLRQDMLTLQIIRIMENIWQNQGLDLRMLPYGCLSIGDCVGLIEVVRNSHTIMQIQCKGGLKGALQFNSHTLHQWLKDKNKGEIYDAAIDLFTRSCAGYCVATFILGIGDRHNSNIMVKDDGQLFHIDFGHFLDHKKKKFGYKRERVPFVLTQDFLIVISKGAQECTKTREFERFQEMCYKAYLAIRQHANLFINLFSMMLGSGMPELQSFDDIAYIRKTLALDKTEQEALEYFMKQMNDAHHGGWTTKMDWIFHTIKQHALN
Sequence of Phosphatidylinositol 4,5-bisphosphate 3-kinase catalytic subunit gamma isoform (P48736 whole entry, canonical isoform): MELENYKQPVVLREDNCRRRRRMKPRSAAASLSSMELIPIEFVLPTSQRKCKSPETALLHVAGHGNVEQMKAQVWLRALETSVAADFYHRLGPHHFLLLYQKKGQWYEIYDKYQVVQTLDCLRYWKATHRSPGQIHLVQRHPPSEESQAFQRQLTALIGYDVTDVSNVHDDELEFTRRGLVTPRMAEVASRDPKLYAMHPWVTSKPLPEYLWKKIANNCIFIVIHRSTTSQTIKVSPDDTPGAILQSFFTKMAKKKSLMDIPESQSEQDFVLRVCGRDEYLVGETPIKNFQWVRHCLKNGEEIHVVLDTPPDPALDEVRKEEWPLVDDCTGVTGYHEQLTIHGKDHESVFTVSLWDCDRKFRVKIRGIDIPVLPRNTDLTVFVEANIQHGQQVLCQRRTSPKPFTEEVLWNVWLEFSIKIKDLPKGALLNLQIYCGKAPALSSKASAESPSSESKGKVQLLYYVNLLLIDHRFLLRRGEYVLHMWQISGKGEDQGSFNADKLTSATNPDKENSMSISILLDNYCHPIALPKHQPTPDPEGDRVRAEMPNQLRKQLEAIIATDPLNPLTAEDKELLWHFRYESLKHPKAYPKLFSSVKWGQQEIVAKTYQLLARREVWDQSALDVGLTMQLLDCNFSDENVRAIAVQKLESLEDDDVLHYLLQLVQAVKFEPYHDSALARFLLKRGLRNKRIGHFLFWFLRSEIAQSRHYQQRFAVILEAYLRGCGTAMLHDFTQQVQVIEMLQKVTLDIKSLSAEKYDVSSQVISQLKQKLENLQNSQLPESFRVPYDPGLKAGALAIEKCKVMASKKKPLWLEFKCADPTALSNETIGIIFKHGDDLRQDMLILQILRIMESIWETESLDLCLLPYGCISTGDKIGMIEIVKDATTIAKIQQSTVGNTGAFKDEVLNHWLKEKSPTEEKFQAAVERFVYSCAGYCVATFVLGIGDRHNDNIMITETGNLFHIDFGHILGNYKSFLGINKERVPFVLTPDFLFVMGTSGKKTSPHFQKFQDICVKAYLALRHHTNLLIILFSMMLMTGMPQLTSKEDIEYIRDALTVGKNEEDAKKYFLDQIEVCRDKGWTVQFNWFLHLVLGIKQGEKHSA
Sequence of Phosphatidylinositol 4,5-bisphosphate 3-kinase catalytic subunit beta isoform (P42338 whole entry, canonical isoform): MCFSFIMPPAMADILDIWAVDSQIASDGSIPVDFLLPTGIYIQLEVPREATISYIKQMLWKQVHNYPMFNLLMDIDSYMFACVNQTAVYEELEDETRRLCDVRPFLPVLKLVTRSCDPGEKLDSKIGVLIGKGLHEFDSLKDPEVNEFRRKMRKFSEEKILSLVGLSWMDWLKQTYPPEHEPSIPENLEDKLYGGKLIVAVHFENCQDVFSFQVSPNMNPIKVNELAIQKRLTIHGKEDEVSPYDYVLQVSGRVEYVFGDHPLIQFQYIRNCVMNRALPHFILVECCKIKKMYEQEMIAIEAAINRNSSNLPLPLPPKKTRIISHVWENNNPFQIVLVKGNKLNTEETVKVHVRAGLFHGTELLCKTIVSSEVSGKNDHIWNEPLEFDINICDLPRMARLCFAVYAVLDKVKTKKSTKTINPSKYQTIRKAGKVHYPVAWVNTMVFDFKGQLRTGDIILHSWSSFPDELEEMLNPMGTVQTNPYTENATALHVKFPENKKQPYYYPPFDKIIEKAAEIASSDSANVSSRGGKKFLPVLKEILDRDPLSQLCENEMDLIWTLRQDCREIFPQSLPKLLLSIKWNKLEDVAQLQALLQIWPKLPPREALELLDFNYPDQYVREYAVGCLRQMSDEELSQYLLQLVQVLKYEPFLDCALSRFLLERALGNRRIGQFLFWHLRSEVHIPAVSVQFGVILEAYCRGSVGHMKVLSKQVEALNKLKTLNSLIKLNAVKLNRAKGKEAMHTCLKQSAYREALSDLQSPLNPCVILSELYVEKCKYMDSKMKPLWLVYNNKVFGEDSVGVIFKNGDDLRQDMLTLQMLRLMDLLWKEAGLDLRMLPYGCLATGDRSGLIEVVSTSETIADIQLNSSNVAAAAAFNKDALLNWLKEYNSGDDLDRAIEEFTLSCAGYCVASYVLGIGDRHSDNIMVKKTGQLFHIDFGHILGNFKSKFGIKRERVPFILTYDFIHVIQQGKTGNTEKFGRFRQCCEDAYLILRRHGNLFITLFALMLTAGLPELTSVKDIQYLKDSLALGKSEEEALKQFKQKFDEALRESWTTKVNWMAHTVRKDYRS
Sequence of RAC-alpha serine/threonine-protein kinase (Homo sapiens) (P31749 whole entry, canonical isoform): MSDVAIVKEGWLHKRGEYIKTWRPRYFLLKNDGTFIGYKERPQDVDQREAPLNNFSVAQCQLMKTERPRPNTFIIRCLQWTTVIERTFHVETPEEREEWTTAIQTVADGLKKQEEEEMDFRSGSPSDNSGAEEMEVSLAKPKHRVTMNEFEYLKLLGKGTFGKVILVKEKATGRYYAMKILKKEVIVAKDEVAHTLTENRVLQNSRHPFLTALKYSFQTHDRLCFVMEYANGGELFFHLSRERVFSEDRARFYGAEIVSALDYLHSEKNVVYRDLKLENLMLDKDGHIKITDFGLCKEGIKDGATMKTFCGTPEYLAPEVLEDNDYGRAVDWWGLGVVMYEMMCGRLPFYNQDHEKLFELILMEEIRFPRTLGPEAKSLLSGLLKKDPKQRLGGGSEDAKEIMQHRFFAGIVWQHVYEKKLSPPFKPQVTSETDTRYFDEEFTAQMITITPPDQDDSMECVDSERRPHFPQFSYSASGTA

As usually defined, the IC50 is the concentration that inhibits the measured activity by half. By EC50 is commonly meant the concentration needed to bring the measured effect to its halfway point. In assay [1], `Cc1nc2cnc3ccc(C#Cc4cccnc4)cc3c2n1-c1ccc(CC#N)cc1` registered an IC50 of 110 nM. Further, the EC50 in [2] is 275 nM.
Taken in the same sequence, the figures for `CCc1nc2cnc3ccc(C#Cc4cccnc4)cc3c2n1-c1ccc(CC#N)cc1` were 327 nM and 400 nM.
As a reminder, the inhibition is the percentage by which the read-out fell short of the control. As for `N#CCc1ccc(-n2cnc3cnc4ccc(C#Cc5cccnc5)cc4c32)cc1`, the half-maximal inhibitory concentration (IC50) in [1] turned out to be 34 nM; in assay [5], 64 nM; in assay [6], 432 nM; in [7] it was 98 nM; in [8], 67 nM. In assay [2], this molecule yielded a concentration giving a half-maximal response (EC50) of 416 nM. The inhibition was found to be 24% in assay [3] and 0% in assay [4].
For the molecule `Cc1nc2cnc3ccc(C#Cc4cccnc4)cc3c2n1-c1ccc(C(C)C#N)cc1` (stereo not given), the 50% inhibitory concentration (IC50) in assay [1] was found to be 245 nM; in assay [5] it was 56 nM; in [6], 446 nM; in assay [7] it was 35 nM; in assay [8] it was 117 nM. Further, in assay [2], the midpoint of the response, the EC50, lay at 143 nM. Moreover, the Activity came out at 50% in [9] and 85% in [10].
As to `Cn1c(=O)n(-c2ccc(C(C)(C)C#N)cc2)c2c3cc(C#Cc4cccnc4)ccc3ncc21`, the IC50 in [1] is greater than 25000 nM; in assay [5] it was 72 nM; in assay [6] it was 2340 nM; in assay [7], 201 nM; in assay [8], 382 nM. In addition, the EC50 in assay [2] came out at 13 nM. In addition, the Activity in assay [11] was determined as 31%; in [12] it was 9%.
Turning to `CC(C)(C#N)c1ccc(-n2cnc3cnc4ccc(C#Cc5cccnc5)cc4c32)cc1`, in assay [1], the midpoint of inhibition, the IC50, lay at 150 nM. For the same molecule, the EC50 in assay [2] was 446 nM.
